# Source: PubChem
# Only some compounds are listed: those with a hit (about 1.9% of all), similar ones and a draw of the others.
# Runt-SMMHC FRET = Runt domain-CBFb-SMMHC interaction inhibition; Q01196+Q13951; Cerulean-Runt/Venus-CBFb-SMMHC FRET ratio 530/480, 1 h; inhibition, % at 20 µM; 220,000 compounds, 0.74% hits; AID 1434;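 active = mean inhibition across duplicate retests at 20 µM reaching about 50%, limit read from the data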;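 note: 0% = DMSO wells and 100% = wells with excess untagged CBFb-SMMHC; inhibitors lower the FRET ratio by blocking Runt binding to CBFb-SMMHC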
# Target sequence (Q01196 whole entry, looked up, the tested form may be a part): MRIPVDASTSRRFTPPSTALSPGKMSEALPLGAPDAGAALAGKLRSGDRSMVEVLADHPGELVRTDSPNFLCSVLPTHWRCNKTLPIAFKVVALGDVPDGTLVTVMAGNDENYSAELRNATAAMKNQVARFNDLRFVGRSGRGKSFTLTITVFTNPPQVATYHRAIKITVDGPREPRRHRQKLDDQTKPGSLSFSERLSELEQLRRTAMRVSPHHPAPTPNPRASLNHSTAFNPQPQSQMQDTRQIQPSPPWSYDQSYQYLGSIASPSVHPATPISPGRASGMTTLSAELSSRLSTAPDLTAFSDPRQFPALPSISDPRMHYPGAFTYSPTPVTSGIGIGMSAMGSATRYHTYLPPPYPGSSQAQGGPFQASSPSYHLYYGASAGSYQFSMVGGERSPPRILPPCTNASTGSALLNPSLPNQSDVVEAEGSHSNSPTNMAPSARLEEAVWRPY
# Target sequence (Q13951 whole entry, looked up, the tested form may be a part): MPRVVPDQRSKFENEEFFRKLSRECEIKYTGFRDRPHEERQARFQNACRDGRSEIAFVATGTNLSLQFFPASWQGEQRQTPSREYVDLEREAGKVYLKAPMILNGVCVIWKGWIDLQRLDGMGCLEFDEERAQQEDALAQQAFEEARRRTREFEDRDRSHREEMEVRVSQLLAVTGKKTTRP
# Runt-CBFb FRET = blocks binding of human RUNX1 Runt domain to CBFb; Cerulean-Runt/Venus-CBFb FRET ratio 530/480, 1 h; inhibition, % at 20 µM; 220,000 compounds, 0.46% hits; AID 1496;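 active = inhibition over about 50% at 20 µM in the single-dose screen, limit read from the data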;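 note: 0% = DMSO wells and 100% = excess unlabeled CBFb competitor control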
#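 Reagent – Venus-CBFb binding partner, 100 nM · Assay system – Cerulean-tagged RUNX1 Runt domain (FRET donor) fusion protein · Input – 100 nM per protein · Incubation – two 1 h room-temperature incubations shielded from light · Measured by – FRET fluorescence · Medium – Tris buffer pH 7.5 with salts and BSA · Benchmarks – unlabeled CBFb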
# Hck-Nef inh = human Hck-Nef kinase inhibition. P08631. Recombinant Hck-YEEI plus Nef, Z-Lyte FRET kinase assay. inhibition, % at 20 µM. 220,000 compounds, 0.68% hits;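 active = Hck-Nef kinase inhibition above about 50%, limit read from the data; inactive = inhibition below that limit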;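 note: 0% = DMSO with Hck plus Nef and 100% = Hck alone without Nef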
# RanGTP-Imp inh = disruptors of Ran-importin-beta complex formation – biochemical, FRET, CFP-Ran, YFP-importin-beta, homogeneous, primary screen. cell-free CFP-Ran/YFP-importin-beta FRET ratio. inhibition, % (concentration not given with the values). 300,000 compounds, 1.1% hits. AID 2216;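 active = more than half of the replicate wells show a fall in the fluorescence ratio signal beyond about 16%, limit read from the data, passing the limit was not always enough; inconclusive = exactly half of the replicate wells pass the set limit; inactive = fewer than half of replicates pass the limit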;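 note: 0% = DMSO wells and 100% = Ran loaded with GDP instead of GTP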
# Hck Nef conf = Hck-Nef kinase inhibition, confirmation | 1,300 compounds, 28% hits | Recombinant Hck-YEEI:Nef, Z-Lyte FRET kinase assay | shares compounds with Hck-Nef inh | calls only at 10 µM;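 active = average inhibition of at least 50%, with Z-scores no higher than 3 in both the phospho-tyrosine peptide and fluorescence counterscreens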
# The depositor's hits bear a star; i = inactive; ? = inconclusive; . = no result shown; + = active, no number.
SMILES,Runt-SMMHC FRET,Runt-CBFb FRET,Hck-Nef inh,RanGTP-Imp inh,Hck Nef conf
COc1cccc(CCNC(=O)CCc2nnc(-c3cc(C)oc3C)o2)c1,.,.,.,3,.
N#C/C(=C/c1ccncc1)c1nc2ccccc2s1,-40,-16,16,84*,.
O=C1ON=C(c2ccccc2)/C1=C\c1ccco1,37,9,54*,-5,i
CCCCC[C@H](O)/C=C/[C@H]1C=CC(=O)[C@@H]1C/C=C\CCCC(=O)O,0,7,57*,.,.
COC(=O)c1sc2ncccc2c1OCc1c(Cl)cccc1Cl,-1,0,55*,?,i
CCOc1cc(/C=N\Nc2nc(-c3ccc(C)cc3)c(NC(C)=O)s2)ccc1O,-1,7,97*,2,+
COCCNCc1nc2sc(C)c(-c3ccccc3)c2c(=O)[nH]1,0,-1,8,1,.
O=C(Nc1ccccc1)N1CCCC(c2nc(-c3cccs3)no2)C1 (stereo unspecified),-8,-1,-1,4,.
O=C(CN1CCc2ccccc2C1)Nc1ccc(F)cc1F,0,-1,22,-2,.
CC1CCCCC1NC(=O)COC(=O)COc1ccccc1Cl (stereo unspecified),-2,1,9,1,.
COc1cc(C2CC(=O)N3CN(Cc4ccco4)CSC3=C2C#N)ccc1OCc1ccccc1 (stereo unspecified),28,-1,4,0,.
CCN(CC)c1nc(-c2ccc(C(=O)NN)cc2)nc(-c2ccc(C(=O)NN)cc2)n1,.,.,.,3,.
CCCCCCc1nc2ccccc2c(=O)n1NC(=O)c1c(O)c2cccc3c2n(c1=O)CC3,.,.,14,.,.
Cc1ncc([N+](=O)[O-])n1CCOC(=O)NC(NCc1ccccc1Cl)C(Cl)(Cl)Cl (stereo unspecified),1,-1,1,2,.
O=C(c1ccccc1)c1ccc2nc(Nc3ccccc3)c3nncn3c2c1,-65,0,68*,1,i
O=C(Nc1ccc(NC(=O)c2cccs2)cc1)c1cccs1,.,.,.,0,.
CCCc1cc2c(=O)c(-c3cscn3)c(C(=O)OCC)oc2cc1O,-3,0,14,?,.
CC(C)(C)OC(=O)N1CCC[C@H]1C(=O)N/N=C/c1cccc2nccnc12,4,-1,19,3,.
COCCn1c(SCC(=O)Nc2cc(C)on2)nc2c(c1=O)SC(C)C2 (stereo unspecified),0,-2,23,-1,.
CCCc1cc(-c2[nH]ncc2-c2ccc3c(c2)OCCCO3)c(O)cc1O,-4,2,74*,-1,+
COC(=O)Cc1c(C)c2ccc(OC(=O)c3ccco3)cc2oc1=O,32,17,102*,1,.
O=C(Nc1c[nH]c(=O)[nH]c1=O)c1ccc2c(c1)C(=O)N(c1cccc([N+](=O)[O-])c1)C2=O,-8,-2,94*,7,+
CSc1nc(SCCO)c2sc3nc(-c4ccco4)c4c(c3c2n1)CC(C)(C)OC4,-46,-12,78*,4,i
Cc1ccc2cc3c(NC(=O)C4CCCO4)nn(CC(C)C)c3nc2c1 (stereo unspecified),32,21,11,31*,.
COc1ccc(OC)c(C2C3=C(CCCC3=O)Nc3nnnn32)c1 (stereo unspecified),2,-1,0,8,.
SMILES,Runt-SMMHC FRET,Runt-CBFb FRET,Hck-Nef inh,RanGTP-Imp inh,Hck Nef conf
CCOC(=O)c1ccc(NC(=O)Cn2ncc(Cl)c(Cl)c2=O)cc1,-7,-5,59*,-3,+
Cn1c(=O)[nH]c(=O)c2c1nc(N/N=C/C(Br)=C/c1ccccc1)n2CCO,-17,5,60*,?,+
O=C1C=C(NCc2ccccc2)CCC1,0,2,4,?,.
C(=C/c1nccc2c1[nH]c1ccccc12)/c1ccc2c(c1)OCO2,53*,26,8,120*,.
CC1(c2ccc(OC(F)F)cc2)NC(=O)N(/N=C/c2c(O)ccc3ccccc23)C1=O (stereo unspecified),71*,39,3,7,.
CC1C=CCC2C(=O)N(c3ccc(OC(=O)c4cccs4)cc3)C(=O)C12 (stereo unspecified),-1,0,17,6,.
CC(C(=O)Nc1cccc(S(=O)(=O)N2CCOCC2)c1)N1CCN(C)CC1 (stereo unspecified),.,.,.,0,.
COC(=O)c1ccccc1NC(=O)CNC(=O)c1ccco1,-1,-1,3,1,.
CCC(c1nnnn1Cc1ccc(OC)cc1)N1CCN(c2ccc(OC)cc2)CC1 (stereo unspecified),-4,4,62*,-2,i
CCc1ccc2nc(NC(=O)c3ccc4c(=O)[nH]c(CN5CCOCC5)nc4c3)sc2c1,-10,-12,109*,6,+
N#Cc1cc2c(=O)n3ccccc3nc2n(CCCN2CCOCC2)c1=O,62*,77*,149*,95*,.
CC(=O)OCC(=O)NCc1ccc2c(c1)OCO2,68,87*,-1,-6,.
c1ccc(Nc2ccnc(Nc3ccccc3)n2)cc1,0,-1,101*,1,+
CCOC(=O)C1CCCN(c2nc3ccccc3nc2C(C#N)C(=O)OC(C)COC)C1 (stereo unspecified),12,-3,0,?,.
C=CCNC(=O)c1c(N)n(-c2cccc(S(N)(=O)=O)c2)c2nc3ccccc3nc12,38,80*,58*,.,i
O=C(NC1CC1)c1cc(-c2ccco2)nc2ccccc12,1,22,72*,-5,+
COc1ccc(CCn2c(=N)c(C(=O)NCC3CCCO3)cc3c(=O)n4ccccc4nc32)cc1 (stereo unspecified),.,.,.,0,.
C=CCN1C(=O)/C(=C2/C(=O)N(CC(=O)O)c3ccccc32)S/C1=N/c1nccs1,-6,-7,6,2,.
COc1ccccc1C(=O)COC(=O)c1cc(=O)[nH]c2ccccc12,.,.,.,3,.
O=C(NCCCNC(=O)c1ccc(-c2cccc(Cl)c2)o1)c1cnccn1,.,.,.,3,.
COC(=O)[C@@H](Cc1c[nH]c2ccccc12)NC(=O)c1cc(=O)[nH]c2ccccc12,-6,1,14,1,.
CCN(CC)Cc1c(C(=O)N/N=C/c2ccccn2)nnn1-c1nonc1N,.,.,.,6,.
COc1ccc(C2=C/C(=C\c3ccccc3OC(C)=O)C(=O)O2)cc1,.,.,.,35*,.
Cc1nn(C)c(Cl)c1C(=O)NCC(=O)Nc1ccc(C(C)C)cc1,-2,-4,15,-2,.
Cc1oc(C(=O)O)cc1COc1cccc2cccnc12,-1,-1,0,?,.
CCOc1ccc(CNC(c2ccccc2)c2ccccc2)cc1,.,.,.,33*,.
CCOc1ccc(-c2ccc(C=O)o2)c([N+](=O)[O-])c1,1,6,100*,3,i
